Data as given in ChEMBL document CHEMBL1926614, “Substituted thiazoles V. synthesis and antitumor activity of novel thiazolo[2,3-b]quinazoline and pyrido[4,3-d]thiazolo[3,2-a]pyrimidine analogues” (2012).
Activity calls are given as the source filed them. No cut-off for these calls is given here.

How the values were obtained:
Format in all cases: functional
KM12 = assay: Growth inhibition of human KM12 cells at 10 uM after 48 hrs by coulter counting
Summary of the method: (§1)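 Single-dose primary screen across the full NCI 60-cell-line panel. Stocks were made in DMSO and diluted in PBS to a final DMSO below 1%. Cultures at 6 × 10⁴ cells/ml were run in duplicate wells alongside PBS/DMSO vehicle controls at 37 °C in humidified 5% CO₂. Data were expressed as percent growth of treated cells.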

HCT-116 = assay: Growth inhibition of human HCT116 cells at 10 uM after 48 hrs by coulter counting; summary of the method: as §1
SNB-75 = assay: Growth inhibition of human SNB75 cells at 10 uM after 48 hrs by coulter counting; conditions: SNB-75, 48 h, read-out: GI; summary of the method: as §1
T47D = assay: Growth inhibition of human T47D cells at 10 uM after 48 hrs by coulter counting; conditions: read-out: GI
Summary of the method: (§2)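 Single-dose screen in the NCI 60 human tumor cell line panel (nine subpanels). Compounds dissolved in DMSO and diluted in phosphate buffered saline, keeping final DMSO below 1%. Added in duplicate wells to cells at 6 × 10⁴ cells/ml. Controls held PBS and DMSO at matching dilutions. Incubated at 37 °C, humidified, 5% CO₂. Reported as percent growth of treated cells.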

[1] = Cytotoxicity against human renal cancer cells after 48 hrs by coulter counting; conditions: Cancer cell lines
Summary of the method: (§3)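 NCI 60-cell-line panel covering nine tumour subpanels, tested over a 5-log dose range. Compounds were dissolved in DMSO and diluted in phosphate-buffered saline to a final DMSO below 1%. Wells held 6 × 10⁴ cells/ml and were run in duplicate. Controls contained PBS and DMSO at matching dilutions. Incubation was at 37 °C in humidified 5% CO₂. GI₅₀, TGI and LC₅₀ were reported.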

CCRF-CEM = assay: Growth inhibition of human CCRF-CEM cells at 10 uM after 48 hrs by coulter counting; conditions: read-out: GI; summary of the method: as §1
HL-60(TB) = assay: Growth inhibition of human HL-60(TB) cells at 10 uM after 48 hrs by coulter counting; conditions: HL-60, 48 h, read-out: GI
Summary of the method: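 Test compound was dissolved in DMSO and diluted in phosphate-buffered saline to a final DMSO level below 1%. Dilutions were plated in duplicate with cell culture at 6 × 10⁴ cells/ml. Vehicle controls held PBS and DMSO at matching dilutions. Incubation was at 37 °C, humidified, under 5% CO₂. Data were reported as percent growth of treated cells.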

786-0 = assay: Growth inhibition of human 786-0 cells at 10 uM after 48 hrs by coulter counting; conditions: 786-0, 48 h, read-out: GI; summary of the method: as §1
NCI-H23 = assay: Growth inhibition of human NCI-H23 cells at 10 uM after 48 hrs by coulter counting; conditions: NCI-H23, 48 h, read-out: GI; summary of the method: as §1
BT-549 = assay: Growth inhibition of human BT549 cells at 10 uM after 48 hrs by coulter counting; conditions: BT-549, 48 h, read-out: GI; summary of the method: as §1
[2] = Cytotoxicity against human colon cancer cells after 48 hrs by coulter counting; conditions: Cancer cell lines; summary of the method: as §3
HOP-62 = assay: Growth inhibition of human HOP62 cells at 10 uM after 48 hrs by coulter counting; summary of the method: as §1
DU-145 = assay: Growth inhibition of human DU145 cells at 10 uM after 48 hrs by coulter counting; summary of the method: as §1
NCI-H522 = assay: Growth inhibition of human NCI-H522 cells at 10 uM after 48 hrs by coulter counting; conditions: NCI-H522, 48 h, read-out: GI; summary of the method: as §1
LOX IMVI = assay: Growth inhibition of human LOXIMVI cells at 10 uM after 48 hrs by coulter counting; summary of the method: as §1
M14 = assay: Growth inhibition of human M14 cells at 10 uM after 48 hrs by coulter counting; summary of the method: as §1
NCI-H226 = assay: Growth inhibition of human NCI-H226 cells at 10 uM after 48 hrs by coulter counting; conditions: NCI-H226, 48 h, read-out: GI; summary of the method: as §1
OVCAR-8 = assay: Growth inhibition of human OVCAR8 cells at 10 uM after 48 hrs by coulter counting; conditions: OVCAR-8, 48 h, read-out: GI; summary of the method: as §1
UO-31 = assay: Growth inhibition of human UO31 cells at 10 uM after 48 hrs by coulter counting; summary of the method: as §2
SF-268 = assay: Growth inhibition of human SF268 cells at 10 uM after 48 hrs by coulter counting; conditions: SF-268, 48 h, read-out: GI; summary of the method: as §1
UACC-62 = assay: Growth inhibition of human UACC62 cells at 10 uM after 48 hrs by coulter counting; summary of the method: as §2
[3] = Cytotoxicity against human breast cancer cells after 48 hrs by coulter counting; conditions: Cancer cell lines; summary of the method: as §3
K562 = assay: Growth inhibition of human K562 cells at 10 uM after 48 hrs by coulter counting; conditions: K562, 48 h, read-out: GI; summary of the method: as §1
SK-MEL-28 = assay: Growth inhibition of human SK-MEL-28 cells at 10 uM after 48 hrs by coulter counting; conditions: SK-MEL-28, 48 h, read-out: GI; summary of the method: as §1
SK-MEL-2 = assay: Growth inhibition of human SK-MEL-2 cells at 10 uM after 48 hrs by coulter counting; conditions: SK-MEL-2, 48 h, read-out: GI; summary of the method: as §1
ACHN = assay: Growth inhibition of human ACHN cells at 10 uM after 48 hrs by coulter counting; summary of the method: as §1
[4] = Cytotoxicity against human melanoma cells after 48 hrs by coulter counting; conditions: Melanoma cell; summary of the method: as §3
A549 = assay: Growth inhibition of human A549 cells at 10 uM after 48 hrs by coulter counting; conditions: A549, 48 h, read-out: GI; summary of the method: as §1
SF-295 = assay: Growth inhibition of human SF295 cells at 10 uM after 48 hrs by coulter counting; conditions: SF-295, 48 h, read-out: GI; summary of the method: as §1
[5] = Cytotoxicity against human ovarian cancer cells after 48 hrs by coulter counting; conditions: Cancer cell lines; summary of the method: as §3
[6] = Growth inhibition of human NCI-322M cells at 10 uM after 48 hrs by coulter counting; conditions: read-out: GI; summary of the method: as §1
HCT-15 = assay: Growth inhibition of human HCT15 cells at 10 uM after 48 hrs by coulter counting; summary of the method: as §1
SNB-19 = assay: Growth inhibition of human SNB19 cells at 10 uM after 48 hrs by coulter counting; conditions: SNB-19, 48 h, read-out: GI; summary of the method: as §1
[7] = Cytotoxicity against human CNS cancer cells after 48 hrs by coulter counting; conditions: Cancer cell lines; summary of the method: as §3
NSCLC = assay: Cytotoxicity against human NSCLC cells after 48 hrs by coulter counting; summary of the method: as §3
A498 = assay: Growth inhibition of human A498 cells at 10 uM after 48 hrs by coulter counting; conditions: A498, 48 h, read-out: GI; summary of the method: as §1
[8] = read-out: LC50 (the source's name)

CCN1CC2=C(N=C3SC=C(C)N3C2c2ccc(OC)c(OC)c2)/C(=C/c2ccc(OC)c(OC)c2)C1 (stereo not given)
growth inhibition (GI) (KM12): Active | growth inhibition (GI) (HCT-116): Active | inhibition of growth at 10 µM (SNB-75): 68.1% | inhibition of growth at 10 µM (T47D): 26.2% | GI50 [1]: 2.5 µM | LC50 (concentration giving 50% net cell kill) [1]: 47.1 µM | TGI [1]: 8.9 µM | inhibition of growth at 10 µM (CCRF-CEM): 97.8% | inhibition of growth at 10 µM (HL-60(TB)): 72.1% | inhibition of growth at 10 µM (786-0): 69.9% | inhibition of growth at 10 µM (NCI-H23): 67.6% | inhibition of growth at 10 µM (BT-549): 57% | GI50 [2]: 2.1 µM | LC50 (concentration giving 50% net cell kill) [2]: 35.3 µM | TGI [2]: 5.6 µM | growth inhibition (GI) (HOP-62): Active | growth inhibition (GI) (DU-145): Active | inhibition of growth at 10 µM (NCI-H522): 61.7% | growth inhibition (GI) (LOX IMVI): Active | growth inhibition (GI) (M14): Active | inhibition of growth at 10 µM (NCI-H226): 98.2% | inhibition of growth at 10 µM (OVCAR-8): 96.5% | growth inhibition (GI) (UO-31): Active | inhibition of growth at 10 µM (SF-268): 89.4% | growth inhibition (GI) (UACC-62): Active | GI50 [3]: 5.7 µM | TGI [3]: 49.5 µM | CC50 [3, 8]: 68.2 µM | inhibition of growth at 10 µM (K562): 96.4% | inhibition of growth at 10 µM (SK-MEL-28): 96.5% | inhibition of growth at 10 µM (SK-MEL-2): 27.4% | growth inhibition (GI) (ACHN): Active | GI50 [4]: 2.7 µM | TGI [4]: 10.8 µM | CC50 [4, 8]: 54.4 µM | inhibition of growth at 10 µM (A549): 93.2% | inhibition of growth at 10 µM (SF-295): 69.2% | GI50 [5]: 3.8 µM | TGI [5]: 49.7 µM | CC50 [5, 8]: > 100 µM | inhibition of growth at 10 µM [6]: 63.6% | growth inhibition (GI) (HCT-15): Active | inhibition of growth at 10 µM (SNB-19): 61% | GI50 [7]: 5.7 µM | LC50 [7]: > 100 µM | TGI [7]: 40.1 µM | GI50 (NSCLC): 3 µM | TGI (NSCLC): 44.2 µM | CC50 (NSCLC; [8]): 86.5 µM | inhibition of growth at 10 µM (A498): 53.8%
